Screens (PubChem)
Sampled rows, rich in hits. Any-hit rate of the full collection: about 2.7%.
CHO parental Ca = counter-screen for OX1R antagonists: effect in parental CHO cells. 330,000 compounds, 0.63% hits. AID 463079. parental CHO-K1, ATP-induced calcium, Fluo-8 fluorescence. inhibition, % at 5.6 µM;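 active means inhibition above that plate's mean sample inhibition plus 3 SD, cut at about 26% in these data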;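 further: 0% = ATP-challenged DMSO wells and 100% = DMSO wells without ATP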
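Material: Parental CHO cells | Reagent: ATP | Compound dosing: Single nominal dose of 5.6 µM per compound | Detection: Intracellular calcium via Fluo-8 no-wash fluorescent dye | Read-out: % inhibition of ATP-induced calcium mobilization | Benchmarks: Low control ATP plus DMSO, high control DMSO only | Replicates: Singlicate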
OXTR ag = agonists of human oxytocin receptor | P30559 | CHO-OTR cells, Fluo-8 calcium fluorescence; normalized: DMSO 0%, oxytocin 100% | activation, % at 3 µM | 320,000 compounds, 0.32% hits;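 active means activation above the mean of all tested compounds plus 3 SD, cutoff set per screening run, cut at about 20% in these data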;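 further: peak over basal fluorescence ratio from a 100 s FLIPR kinetic read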
V1aR counter = V1a receptor agonism, counter-screen for OXTR agonists; CHO-V1R cells, Fluo-8 calcium fluorescence, agonist mode; 0% DMSO, 100% 3 nM vasopressin; activation, % at 3 µM; 320,000 compounds, 0.25% hits;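 active means activation above the mean activation of all tested compounds plus 3 SD, per screening run, cut at about 20% in these data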;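 further: signal is peak over basal fluorescence ratio across a 100 second FLIPR read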
Target sequence (P37288 whole entry, looked up): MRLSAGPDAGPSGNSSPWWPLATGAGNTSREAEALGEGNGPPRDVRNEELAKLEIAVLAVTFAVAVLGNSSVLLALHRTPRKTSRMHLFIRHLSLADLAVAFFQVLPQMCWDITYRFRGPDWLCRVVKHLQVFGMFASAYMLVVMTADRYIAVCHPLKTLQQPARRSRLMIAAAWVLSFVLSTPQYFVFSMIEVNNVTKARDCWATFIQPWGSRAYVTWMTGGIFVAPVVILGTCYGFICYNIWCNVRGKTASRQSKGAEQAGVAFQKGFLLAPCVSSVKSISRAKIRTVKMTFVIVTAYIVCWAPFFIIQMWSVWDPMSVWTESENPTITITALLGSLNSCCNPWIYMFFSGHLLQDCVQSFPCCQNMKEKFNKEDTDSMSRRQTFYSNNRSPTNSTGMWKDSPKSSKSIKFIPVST
OX1R antag-1 = blocks the human orexin 1 receptor. inhibition, % at 5 µM. 330,000 compounds, 0.43% hits. CHO/OX1R cells, Fluo-8 calcium fluorescence, orexin A. AID 434989. O43613;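 active means inhibition above its plate's threshold, mean inhibition of all tested compounds on the plate plus 3 SD, cut at about 37% in these data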;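 further: 0% = orexin A challenge wells and 100% = SB-334867-A antagonist wells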
OX1R antag-2 = OX1R (human) antagonism. 330,000 compounds, 1.8% hits. inhibition, % at 6.6 µM. OX1R-expressing cells, FRET antagonist read-out. AID 485270. O43613; in the data active means inhibition mostly above about 38%, no sharp cut-off; inactive means mostly below about 40%;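 further: 0% = agonist challenge alone and 100% = reference antagonist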
OXTR potentiate = potentiators of human oxytocin receptor; AID 2445; activation, % at 3 µM; 320,000 compounds, 0.061% hits; P30559; CHO-OTR cells, Fluo-8 calcium fluorescence, potentiator mode; 0% = oxytocin EC15, 100% = EC100;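 active means activation above that plate's cutoff, the mean activation of tested compounds plus 3 SD, cut at about 6.6% in these data, passing the limit was not always enough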;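 further: 100% uses oxytocin at 75 nM as the full agonist control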
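assay system = CHO-OTR cells, human receptor | schedule = compound 6 min at room temperature before oxytocin, 100 s read | detection = Fluo-8 intracellular calcium fluorescence, ex 470-495, em 515-575 nm | evaluation = normalized max/min fluorescence ratio, % activation | control set = EC15 oxytocin alone as 0%, 75 nM oxytocin (EC100) as 100%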
OX1R HTRF conf = OX1R (human) antagonism, HTRF confirmed. shares compounds with OX1R antag-2. OX1R-expressing cells, HTRF antagonist assay. inhibition, % at 6.6 µM. 1,800 compounds, 49% hits; in the data active means inhibition above about 55%;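 further: CHO cells expressing OX1R stimulated with orexin A at about EC80; 0% = agonist challenge alone and 100% = reference antagonist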
CHO-K1 HTRF = counter-screen for OX1R antagonists: effect in parental CHO-K1 cells | shares compounds with OX1R antag-2 | HTRF counterscreen | inhibition, % at 6.6 µM | 1,800 compounds, 48% hits | AID 493232; in the data active means inhibition above about 17%;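 further: 0% = agonist challenge with vehicle and 100% = vehicle alone without agonist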
Active calls of the source: *; . = no result shown.

SMILES	CHO parental Ca	OXTR ag	V1aR counter	OX1R antag-1	OX1R antag-2	OXTR potentiate	OX1R HTRF conf	CHO-K1 HTRF
Cn1cnc(C(=O)NCc2ccc(CNC(=O)OC(C)(C)C)cc2)c1C(=O)NCc1ccc(CNC(=O)OC(C)(C)C)cc1	-10	2	3	-11	4	-7	.	.
CC(C)(C)c1cc(CCC(=O)NCc2ccncc2)cc(C(C)(C)C)c1O	-14	-1	-1	-16	9	7	.	.
CC(Sc1nnc(C2CC2)n1C1CC1)C(=O)N(C)C1(C#N)CCCCC1 (configuration not stated)	-14	1	1	-8	4	-5	.	.
CSCCC(NC(=O)c1ccccc1Br)C(=O)N1CCCCCCC1 (configuration not stated)	-9	-1	-1	-17	13	-2	.	.
COCO/C=C(\NC(C)=O)c1ccccc1	-2	2	3	-10	-1	6	.	.
C/C(CC(=O)Nc1ccccn1)=N\NC(=O)c1ccc([N+](=O)[O-])cc1Cl	-2	0	0	-19	60	-1	.	.
Cc1ccc([N+](=O)[O-])c(C(=O)N/N=C/c2cccs2)c1	-22	-1	-1	-17	23	-7	.	.
NC(=O)Cc1nc(-c2ccc([N+](=O)[O-])cc2)cs1	-3	0	1	-15	78*	8	54	33*
Cc1ccc(-n2nnnc2SCC(=O)NC2CC2)cc1C	-5	1	2	-14	15	-3	.	.
O=[N+]([O-])c1ccc(N2CCN(CCOCCO)CC2)c([N+](=O)[O-])c1	3	1	1	-3	85*	-1	46	39*
CCN(CC)CCNC(=O)C(=O)NCC1OCCN1S(=O)(=O)c1ccc([N+](=O)[O-])cc1 (configuration not stated)	1	-1	-1	-6	92*	-3	41	64*
Cc1ccc2nc3c(cc(C(=O)NCC4CCCO4)c(=N)n3CC3CCCO3)c(=O)n2c1 (configuration not stated)	-10	0	1	-14	140*	-6	49	72*
O=[n+]1c2c(n([O-])c3cc(F)c(F)cc31)CCCC2	-11	0	2	-15	129*	-3	39	77*
C=CCOn1c(=O)c(-c2ccccc2)[n+]([O-])c2ccccc21	-14	-1	0	-29	122*	-7	35	47*
COc1cccc2cc(-c3ccccc3)c(=O)oc12	-13	-3	-1	-22	18	5	.	.
CCC(=O)N1CCC2(CC1)Oc1ccc(Cl)cc1C(=O)C21CC(c2cccnc2)=NO1 (configuration not stated)	-12	3	1	-16	34	-10	.	.
COc1ccc(Nc2ccc([N+](=O)[O-])c3nonc23)c(OC)c1	-17	-2	2	-34	51	-2	.	.
CN(Cc1nc2ccccc2c(=O)[nH]1)C(=O)c1cccc(S(=O)(=O)N2CCc3ccccc32)c1	-19	1	3	-10	15	-8	.	.
CCCC[n+]1ccc(-c2nc3ccc([N+](=O)[O-])cc3[nH]2)cc1	-5	0	0	-13	113*	-11	56*	80*
Cc1onc(-c2ccccc2)c1C(=O)N1CCC(CO)(Cc2ccccc2)CC1	-27	3	5	-26	8	-5	.	.
Cc1ccc(C(=O)Nc2nnc(S(=O)(=O)Nc3ccccc3C)s2)cc1C	-4	3	2	-8	23	-10	.	.
[O-][n+]1c2ccccc2[n+]([O-])c2cc(O)ccc21	-4	-1	0	-13	92*	-5	63*	111*
CC(=O)c1nnn(-c2ccc([N+](=O)[O-])cc2C)c1C	-16	1	1	-16	162*	-7	27	40*
O=C(CCCn1c(=S)[nH]c2cc3c(cc2c1=O)OCO3)NCc1ccccc1Cl	-3	-2	-1	-11	11	-11	.	.
O=C(CN1C2=NCCCN2c2ccccc21)c1ccc([N+](=O)[O-])cc1	-16	0	1	-15	87*	1	58*	62*
SMILES	CHO parental Ca	OXTR ag	V1aR counter	OX1R antag-1	OX1R antag-2	OXTR potentiate	OX1R HTRF conf	CHO-K1 HTRF
O=C(O)CCNc1ccc(NCCC(=O)O)c2c1C(=O)c1ccccc1C2=O	6	1	1	-9	104*	4	61*	86*
COc1cc(OC)cc(C(=O)Nc2cccc3ccccc23)c1	-3	-1	0	-9	1	-5	.	.
COc1ccc(-c2cc(C(=O)c3c(N)n(C)c(=O)n(C)c3=O)c3ccccc3n2)cc1OC	-8	0	1	-13	60	-5	.	.
O=C(c1cc(COc2ccc(F)cc2Cl)on1)N1CCCC(OCc2cccnc2)C1 (configuration not stated)	8	5	6	-22	26	-28	.	.
COc1cc(N=c2oc3c(C)ncc(CO)c3cc2C(N)=O)cc(OC)c1OC	-3	0	1	-13	121*	-13	55*	58*
C=CCn1c(=N)c(C#N)cc2c(=O)n3ccccc3nc21	-2	0	0	-9	102*	2	55*	78*
CCOC(=O)Cc1cc(OC)c(OC)cc1Cc1cc(OC)c(OC)cc1CC(=O)OCC	-16	0	0	-3	18	-3	.	.
Cc1ccc(NC(=O)CN(C)S(=O)(=O)c2cccc3cccnc23)cc1F	-27	-1	1	4	22	-10	.	.
O=C1c2ccccc2-c2nnc(-c3ccc(F)cc3)cc21	-3	0	0	12	8	-7	.	.
N#C/C(=C\c1c(Oc2ccccc2F)nc2ccccn2c1=O)C(=O)NC1CCS(=O)(=O)C1 (configuration not stated)	-10	0	0	-17	89*	-3	30	36*
O=C1c2ccc(Oc3ccc4c(c3)C(=O)N(CCCO)C4=O)cc2C(=O)N1CCCO	-20	8	7	-5	136*	-16	45	25*
C/C(=N\NC(=O)CCC(=O)N/N=C(\C)c1ccc(C)o1)c1ccc(C)o1	-3	-1	0	-4	-1	-4	.	.
COc1ccc(NC(=O)[C@@H](NC(=O)c2ccccc2F)C(C)C)cc1S(=O)(=O)N1CCOCC1	-10	0	0	-28	17	1	.	.
